Assay results from ChEMBL document CHEMBL1132458, “Potent and selective inhibition of varicella-zoster virus (VZV) by nucleoside analogues with an unusual bicyclic base” (J Med Chem, 1999).

Experiments:
[1] = system: Human alphaherpesvirus 3; experiment: Compound was evaluated for the inhibition of VZV strains of YS; type: functional, organism-based
[2] = system: HEL; experiment: Compound was evaluated for the cytotoxicity against HEL cells; type: functional; settings: Homo sapiens
[3] = system: HEL; experiment: Compound was evaluated for the cytotoxicity against HEL cells; settings: Homo sapiens
[4] = system: Human alphaherpesvirus 3; experiment: Compound was evaluated for the inhibition of VZV strains of OKA; type: functional, organism-based
[5] = system: Human alphaherpesvirus 3; experiment: Compound was evaluated for the inhibition of VZV (TK-) thymidine kinases Strain YS-R; type: functional, organism-based
[6] = system: Human alphaherpesvirus 3; experiment: Compound was evaluated for the inhibition of VZV (TK-) thymidine kinases Strain 07; type: functional, organism-based
[7] = system: Human alphaherpesvirus 3; experiment: Compound was evaluated for the inhibition of VZV (TK-) thymidine kinase-deficient strain 07; type: functional, organism-based
Procedure, shortened: (§1)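 Confluent human embryonic lung (HEL) fibroblasts were infected with 20 PFU per well of virus for 1–2 h, and then residual virus was removed. Cells were then kept in MEM with 2% inactivated FCS, 1% L-glutamine and 0.3% sodium bicarbonate, plus serial compound concentrations. Plaques were scored after 5 days. EC50 is the concentration cutting plaque formation by 50% versus untreated control.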

[8] = system: Human alphaherpesvirus 3; experiment: Compound was evaluated for the inhibition of VZV (TK-) thymidine kinase-deficient strain YS-R; type: functional, organism-based; procedure, shortened: as §1

SMILES	EC50 [1]	EC50 [4]	EC50 [5]	EC50 [6]	EC50 [7]	EC50 [8]	MCC [2]	IC50 [3]
CCCCCCCCCc1cc2cn([C@H]3C[C@H](O)[C@@H](CO)O3)c(=O)nc2o1	20 nM	20 nM	> 200000 nM	> 200000 nM	–	–	> 200 µM	> 200000 nM
CCCCCCc1cc2cn([C@H]3C[C@H](O)[C@@H](CO)O3)c(=O)nc2o1	2800 nM	1300 nM	–	–	> 50000 nM	> 50000 nM	200 µM	> 200000 nM
CCCCCCCCCCCc1cc2cn([C@H]3C[C@H](O)[C@@H](CO)O3)c(=O)nc2o1	500 nM	500 nM	> 50000 nM	> 50000 nM	–	–	200 µM	> 200000 nM
Nc1nc2c(ncn2COCCO)c(=O)[nH]1 [ACYCLOVIR]	–	–	–	–	–	–	> 200 µM	> 200000 nM
O=c1[nH]c(=O)n([C@H]2C[C@H](O)[C@@H](CO)O2)cc1/C=C/Br [BRIVUDINE]	6 nM	3 nM	> 300000 nM	144000 nM	–	–	> 150 µM	> 400000 nM

Further lines, with some results ahead:

EC50 [1]	EC50 [4]	EC50 [5]	EC50 [6]	EC50 [7]	EC50 [8]	SMILES	MCC [2]	IC50 [3]
8 nM	15 nM	> 50000 nM	> 50000 nM	–	–	CCCCCCCCCCc1cc2cn([C@H]3C[C@H](O)[C@@H](CO)O3)c(=O)nc2o1	> 50 µM	> 50000 nM
24 nM	8 nM	> 50000 nM	> 50000 nM	–	–	CCCCCCCCc1cc2cn([C@H]3C[C@H](O)[C@@H](CO)O3)c(=O)nc2o1	> 50 µM	> 50000 nM
390 nM	170 nM	> 50000 nM	> 50000 nM	–	–	CCCCCCCc1cc2cn([C@H]3C[C@H](O)[C@@H](CO)O3)c(=O)nc2o1	> 50 µM	> 50000 nM
4600 nM	3000 nM	–	–	> 50000 nM	> 50000 nM	CCCCCc1cc2cn([C@H]3C[C@H](O)[C@@H](CO)O3)c(=O)nc2o1	> 50 µM	> 50000 nM
1100 nM	1300 nM	> 20000 nM	> 50000 nM	–	–	CCCCCCCCCCCCc1cc2cn([C@H]3C[C@H](O)[C@@H](CO)O3)c(=O)nc2o1	50 µM	> 200000 nM
